What is called ED50 is the dose that gives a 50% effect, or the effect in half of the subjects. The low end stands for an effect at a small dose, the high end for a need for a large dose.

This test relates to Mus musculus. As to the kind of experiment: Antinociceptive activity was measured using the mouse acetylcholine-induced abdominal constriction test following subcutaneous administration of the compound. The format is functional. Conditions: Abdomen, sc. An outline of the steps: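 Male/female not stated; mice dosed subcutaneously, then challenged with acetylcholine to provoke abdominal constrictions. Inhibition of constrictions scored, and an ED50 (mg/kg, sc) derived for each compound.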
With `O=C(Cc1ccc(Cl)c(Cl)c1)N1CCC2(CC1CN1CCCC1)OCCO2` (stereo unspecified), the median effective dose (ED50) was 1 µg/kg.
The value for `O=C(Cc1ccc(Cl)c(Cl)c1)N1CCc2occc2C1CN1CC[C@H](O)C1` (single isomer, unassigned) was 1 µg/kg; that for `O=C1CCN(CC2c3ccoc3CCN2C(=O)Cc2ccc(Cl)c(Cl)c2)C1` (stereo unspecified) was 19 µg/kg.
In turn, `O=C(Cc1ccc(Cl)c(Cl)c1)N1CCc2c(O)cccc2C1CN1CCC(O)C1` (stereo unspecified) had an ED50 of 84 µg/kg. This ED50 lies about 4.4-fold higher than the previous one.
The value for `Cc1cc2c(o1)CCN(C(=O)Cc1ccc(Cl)c(Cl)c1)C2CN1CCC(O)C1` (stereo unspecified) was 12 µg/kg; that for `O=C(Cc1ccc(Cl)c(Cl)c1)N1CCc2occc2C1CN1CCCC1` (stereo unspecified) was 30 µg/kg.
For the molecule `O=C(Cc1ccc(Cl)c(Cl)c1)N1CCc2occc2C1CN1CC=CCC1` (stereo unspecified), it took a dose of 4 µg/kg to reach the 50% effect level (ED50).
The result for `O=C(Cc1ccc(Cl)c(Cl)c1)N1CCc2occc2C1CN1CCC(O)C1` (stereo unspecified) reads 2 µg/kg; that for `O=C(Cc1ccc(Cl)c(Cl)c1)N1CCc2occc2[C@H]1CN1CC[C@@H](O)C1`, 30 µg/kg.
In the case of `O=C(Cc1ccc(Cl)c(Cl)c1)N1CCc2c(O)cccc2C1CN1CCCC1` (stereo unspecified), it took a dose of 3 µg/kg to reach the 50% effect level (ED50). This ED50 is about 10-fold lower than that of the molecule before.
The molecule `O=C(Cc1ccc(Cl)c(Cl)c1)N1CCc2occc2[C@@H]1CN1CC[C@H](O)C1` had a median effective dose (ED50) of 1.5 µg/kg.
